Assay results reported in ChEMBL document CHEMBL2157982, “Synthesis and structure-activity relationships of 8-substituted-2-aryl-5-alkylaminoquinolines: Potent, orally active corticotropin-releasing factor-1 receptor antagonists” (Bioorg Med Chem, 2012).
Converted amounts (≈) assume the structure as drawn. The source made the active and inactive calls. The calls are words filed in the database; no cut-off is given here.

How the values were obtained:
[1] = Solubility of the compound in HCl/NaCl at pH 1.2 by high-throughput HPLC method; type: physicochemical; conditions: HCl/NaCl solution
Outline: (§1)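 A 10 mM DMSO stock of compound was diluted 1:100 into buffer in a filter plate and shaken 15 min at room temperature, then filtered. Filtrate analysed by reverse-phase HPLC-UV against an external DMSO standard. Buffers: pH 1.2 HCl/NaCl; pH 5 and 9 Britton–Robinson (acetate/phosphate/borate with KCl, NaOH-adjusted); pH 7.4 Dulbecco's PBS.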

[2] = biological target: T1, Corticotropin-releasing factor receptor 1 (Homo sapiens, UniProt P34998); experiment: Displacement of [125I]-CRF from human CRF1 receptor expressed in HEK293 cells after 2 hrs by scintillation counting; type: cell-based
T1 sequence (P34998 whole entry): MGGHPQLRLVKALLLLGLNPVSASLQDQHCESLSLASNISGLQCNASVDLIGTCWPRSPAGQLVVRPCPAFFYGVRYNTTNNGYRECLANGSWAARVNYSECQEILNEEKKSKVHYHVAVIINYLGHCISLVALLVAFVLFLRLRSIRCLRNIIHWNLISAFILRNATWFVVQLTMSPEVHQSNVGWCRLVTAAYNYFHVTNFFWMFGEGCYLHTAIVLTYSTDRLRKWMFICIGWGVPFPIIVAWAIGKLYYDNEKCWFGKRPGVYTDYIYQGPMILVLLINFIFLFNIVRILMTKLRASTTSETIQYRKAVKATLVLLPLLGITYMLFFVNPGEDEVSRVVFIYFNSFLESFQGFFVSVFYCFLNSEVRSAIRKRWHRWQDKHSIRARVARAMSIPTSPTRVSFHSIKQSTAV
Outline: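 Scintillation proximity assay using HEK293/human CRF1 membranes (5 µg/well), WGA-coated SPA beads (1 mg/well) and 0.1 nM [125I] human/rat CRF. Buffer: PBS-type salts, 10 mM MgCl2, 2 mM EGTA, 1.5% BSA, protease inhibitors, pH 7.0. Incubated over 2 h at room temperature, then centrifuged and counted. Nonspecific binding defined with 0.4 µM sauvagine. IC50 from concentration-response curve of % total specific binding.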

[3] = biological target: T1, Corticotropin-releasing factor receptor 1; experiment: Antagonist activity at human CRF1 receptor expressed in HEK293 cells assessed as inhibition of CRF-induced intracellular cAMP production preincubated for 30 mins before CRF addition measured after 30 mins by enzyme immunoassay; type: functional, cell-based
[4] = Aqueous solubility of the compound in Dulbecco's phosphate-buffered saline at pH 7.4 by high-throughput HPLC method; type: physicochemical; outline: as §1
[5] = Dissociation constant, pKa of the compound; type: physicochemical
[6] = Solubility of the compound in Britton-Robinson buffer at pH 5 by high-throughput HPLC method; type: physicochemical; outline: as §1
[7] = Solubility of the compound in Britton-Robinson buffer at pH 9 by high-throughput HPLC method; type: physicochemical; outline: as §1
Rattus norvegicus [8] = experiment: Inhibition of CRF-induced ACTH release in Fischer 344 rat plasma at 30 mg/kg, po administered 60 mins before CRF challenge by RIA; type: functional, organism-based; parameters: dose 30 mg/kg
Outline: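 Male Fischer 344 rats (152–177 g) dosed orally 1 h before subcutaneous CRF at 10 µg/kg; controls got vehicle 5% DMSO/5% Cremophor/90% saline. Trunk blood taken 30 min after CRF into EDTA and spun. Plasma ACTH measured in duplicate by immunoradiometric kit against ACTH standard curve. n = 5–6 rats; mean ± S.E.M.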

Mus musculus [9] = experiment: Anxiolytic activity in po dosed BALB/c mouse assessed as increase in time spent on illuminated box administered 60 mins before test measured for 5 mins by light-dark test; type: functional, organism-based
Outline: (§2)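 Male BALB/c mice, n = 10/group, dosed orally 1 h before test. Animals were habituated to 10 lx for at least 2 h (room at 150 lx) and placed in the dark compartment at start. Observed for 5 min, scoring time in the illuminated box and number of tunnel crossings. Mean ± S.E.M., Dunnett test versus vehicle.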

Mus musculus [10] = experiment: Anxiolytic activity in po dosed BALB/c mouse assessed as increase in number of tunnel crossings administered 60 mins before test measured for 5 mins by light-dark test; type: functional, organism-based; outline: as §2
[11] = Half life in Fischer 344 rat at 3 mg/kg, iv; type: ADME, organism-based; parameters: dose 3 mg/kg, route intravenous; conditions: in vivo
Outline: (§3)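 Fasted F344 rats (n = 3 per dose, 189.4–205.9 g) received 3 mg/kg iv in 5% EtOH-0.02 mol/L HCl/5% glucose, or 10 mg/kg po in 5% DMSO/5% Cremophor EL/HCl/water. Blood sampled at 0.083 h (iv only), then 0.25–8 h. Brain taken 1 h after po dosing and homogenized. Samples protein-precipitated with imipramine internal standard and quantified by LC–MS/MS (ESI+). Mean ± SEM.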

Rattus norvegicus [12] = experiment: AUC (infinity) in Fischer 344 rat at 3 mg/kg, iv; type: ADME, organism-based, Plasma; parameters: time infinity, dose 3 mg/kg, route intravenous; conditions: in vivo
Outline: (§4)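 Fasted F344 rats (n = 3 per dose, 189.4–205.9 g). iv: 3 mg kg−1 given as 3 mg mL−1 in 5% ethanol-0.02 mol L−1 HCl/5% glucose. p.o.: 10 mg kg−1 given as 2 mg mL−1 in 5% DMSO/5% Cremophor EL/equivalent HCl/H2O. Blood sampled at 0.083 h (iv only), then 0.25, 0.5, 1, 2, 4, 6 and 8 h. Plasma extracted with MeOH/MeCN containing imipramine internal standard and measured by positive-ESI LC–MS/MS. Results given as mean ± SEM.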

[13] = Volume of distribution at steady state in Fischer 344 rat at 3 mg/kg, iv; type: ADME, organism-based; parameters: dose 3 mg/kg, route intravenous; conditions: in vivo, read-out: Vdss; outline: as §3
[14] = Total blood clearance in Fischer 344 rat at 3 mg/kg, iv; type: ADME, organism-based; parameters: dose 3 mg/kg, route intravenous; conditions: whole blood; outline: as §3
[15] = Cmax in Fischer 344 rat at 10 mg/kg, po; type: ADME, organism-based; parameters: dose 10 mg/kg, route oral; conditions: in vivo; outline: as §3
[16] = Tmax in Fischer 344 rat at 10 mg/kg, po; type: ADME, organism-based; parameters: dose 10 mg/kg, route oral; conditions: in vivo; outline: as §3
Rattus norvegicus [17] = experiment: AUC (infinity) in Fischer 344 rat at 10 mg/kg, po; type: ADME, organism-based, Plasma; parameters: time infinity, dose 10 mg/kg, route oral; conditions: in vivo; outline: as §4
[18] = Oral bioavailability in Fischer 344 rat at 10 mg/kg; type: ADME, organism-based; conditions: in vivo; outline: as §3
[19] = Ratio of drug level in brain to plasma in Fischer 344 rat at 10 mg/kg, po after 1 hr; type: ADME, organism-based; parameters: dose 10 mg/kg, route oral; conditions: brain and plasma, read-out: BPR; outline: as §3
Mus musculus [20] = experiment: Anxiolytic activity in BALB/c mouse assessed as increase in time spent on illuminated box at 30 mg/kg, po administered 60 mins before test measured for 5 mins by light-dark test; type: functional, organism-based; parameters: dose 30 mg/kg; outline: as §2
Mus musculus [21] = experiment: Anxiolytic activity in po dosed BALB/c mouse assessed as increase in number of tunnel crossings at 30 mg/kg, po administered 60 mins before test measured for 5 mins by light-dark test; type: functional, organism-based; parameters: dose 30 mg/kg; outline: as §2

| SMILES | IC50 [2] | IC50 [3] | solubility [4] | also measured |
| --- | --- | --- | --- | --- |
| CCN(CC)c1ccc(C(F)(F)F)c2nc(-c3c(OC)cc(COC)cc3OC)c(C)cc12 | 288 nM | 259 nM | < 0.2 µM | – |
| CCN(CC)c1ccc(C#N)c2nc(-c3c(OC)cc(COC)cc3OC)c(C)cc12 | 102 nM | 36 nM | 3.2 µM (≈ 1.34 µg/mL) | solubility [1]: > 100 µM; pKa [5]: < 3; solubility [6]: 2.1 µM (≈ 0.881 µg/mL); solubility [7]: 4.2 µM (≈ 1.76 µg/mL) |
| CCN(CC)c1ccc(OC)c2nc(-c3c(OC)cc(COC)cc3OC)ccc12 | 202 nM | 332 nM | 38.2 µM (≈ 15.7 µg/mL) | – |
| CCN(CC)c1ccc(C)c2nc(-c3c(OC)cc(COC)cc3OC)ccc12 | – | – | < 0.2 µM | – |
| CCN(CC)c1ccc(OC)c2nc(-c3c(OC)cc(C#N)cc3OC)c(C)cc12 | 132 nM | 63 nM | 11 µM (≈ 4.46 µg/mL) | – |
| CCN(CC)c1ccc(C(F)F)c2nc(-c3c(OC)cc(COC)cc3OC)c(C)cc12 | 414 nM | – | < 0.2 µM | – |
| CCN(CC)c1ccc(Cl)c2nc(-c3c(OC)cc(COC)cc3OC)c(C)cc12 | 62 nM | 28 nM | < 0.2 µM | – |
| CCN(CC)c1ccc(C)c2nc(-c3c(OC)cc(COC)cc3OC)c(Cl)cc12 | – | – | < 0.2 µM | – |
| CCN(CC)c1ccc(OC)c2nc(-c3c(OC)cc(C)cc3OC)c(C)cc12 | 99 nM | 43 nM | 17.3 µM (≈ 6.83 µg/mL) | – |
| CCN(CC)c1ccc(F)c2nc(-c3c(OC)cc(COC)cc3OC)c(C)cc12 | 226 nM | 67 nM | 10.5 µM (≈ 4.33 µg/mL) | – |
| CCN(CC)c1ccc(C)c2nc(-c3c(OC)cc(COC)cc3OC)c(F)cc12 | – | – | < 0.2 µM | – |

Now from value to compound, other results behind:

| IC50 [2] | IC50 [3] | solubility [4] | SMILES | also measured |
| --- | --- | --- | --- | --- |
| 110 nM | 91 nM | 74 µM (≈ 31.4 µg/mL) | CCN(CC)c1ccc(OC)c2nc(-c3c(OC)cc(COC)cc3OC)c(C)cc12 | solubility [1]: > 100 µM; pKa [5]: 6.01; solubility [6]: 98.2 µM (≈ 41.7 µg/mL); solubility [7]: 71 µM (≈ 30.1 µg/mL); Activity (Rattus norvegicus [8]): Active; Activity (Mus musculus [9]): Dose-dependent effect; Activity (Mus musculus [10]): Dose-dependent effect; half-life [11]: 1.73 h; AUC (Rattus norvegicus [12]): 1.542 µg/mL/h; Vd [13]: 2.15 L/kg; clearance [14]: 44 mL/min/kg; Cmax [15]: 305 ng/mL; Tmax [16]: 0.5 h; AUC (Rattus norvegicus [17]): 0.845 µg/mL/h; bioavailability [18]: 16.4%; Kp at 1 h [19]: 0.61 |
| 108 nM | 32 nM | 12.1 µM (≈ 5.31 µg/mL) | CCc1cc2c(N(CC)CC)ccc(OC)c2nc1-c1c(OC)cc(COC)cc1OC | – |
| 118 nM | 75 nM | 4.6 µM (≈ 1.97 µg/mL) | CCN(CC)c1ccc(OC)c2nc(-c3c(OC)cc(COC)cc3OC)c(F)cc12 | – |
| – | – | 1.7 µM (≈ 0.695 µg/mL) | CCN(CC)c1ccc(C)c2nc(-c3c(OC)cc(COC)cc3OC)c(C)cc12 | solubility [1]: > 100 µM; pKa [5]: 5.86; solubility [6]: 22 µM (≈ 8.99 µg/mL); solubility [7]: 2 µM (≈ 0.817 µg/mL) |
| 144 nM | 57 nM | 1.9 µM (≈ 0.845 µg/mL) | CCN(CC)c1ccc(OC)c2nc(-c3c(OC)cc(COC)cc3OC)c(Cl)cc12 | – |
| 392 nM | – | 89.4 µM (≈ 40.6 µg/mL) | CCN(CCOC)c1ccc(OC)c2nc(-c3c(OC)cc(COC)cc3OC)c(C)cc12 | – |
| 105 nM | 99 nM | < 0.2 µM | CCCN(CCC)c1ccc(OC)c2nc(-c3c(OC)cc(COC)cc3OC)c(C)cc12 | – |
| > 1000 nM | – | 2.9 µM (≈ 1.27 µg/mL) | CCN(CC)c1ccc(COC)c2nc(-c3c(OC)cc(COC)cc3OC)c(C)cc12 | – |
| 67 nM | 22 nM | 3.7 µM (≈ 1.59 µg/mL) | CCN(CC)c1ccc(OC)c2nc(-c3c(Cl)cc(COC)cc3OC)c(C)cc12 | Activity (Mus musculus [9]): Dose-dependent effect; Activity (Mus musculus [10]): Dose-dependent effect; Activity (Mus musculus [20]): Active; Activity (Mus musculus [21]): Active |
| 156 nM | 65 nM | 8.7 µM (≈ 4.2 µg/mL) | COCCN(CC(C)C)c1ccc(OC)c2nc(-c3c(OC)cc(COC)cc3OC)c(C)cc12 | – |
| – | – | 2 µM (≈ 0.873 µg/mL) | CCCN(CCC)c1ccc(C)c2nc(-c3c(OC)cc(COC)cc3OC)c(C)cc12 | – |
| – | – | 7.2 µM (≈ 3.16 µg/mL) | CCN(CCOC)c1ccc(C)c2nc(-c3c(OC)cc(COC)cc3OC)c(C)cc12 | – |
